Test results published in ChEMBL document CHEMBL2384952, “Synthesis, antifungal and cytotoxic activities of 2-aryl-3-((piperidin-1-yl)ethyl)thiazolidinones” (Eur J Med Chem, 2013).
Values after ≈ are worked out from the molar mass of the structure shown.

Tests used:
[1] = tested on: Papiliotrema laurentii; assay: Antifungal activity against Cryptococcus laurentii after 48 hrs by CLSI M27A3 broth microdilution method; assay type: functional
Method in brief: (§1)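 Yeasts were kept on Sabouraud dextrose agar and subcultured at 35 °C for at least 2 days. They were suspended in saline to McFarland 0.5 and diluted in RPMI. Ten successive dilutions were made from a 1.6 mg/mL DMSO stock per CLSI broth microdilution, then incubated at 37 °C for 48 h. Growth was read visually against a growth-control well, and MIC is the lowest concentration inhibiting growth.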

[2] = tested on: Rhodotorula; assay: Antifungal activity against Rhodotorula species after 48 hrs by CLSI M27A3 broth microdilution method; assay type: functional; method in brief: as §1
[3] = tested on: Trichosporon asahii; assay: Antifungal activity against Trichosporon asahii after 48 hrs by CLSI M27A3 broth microdilution method; assay type: functional; method in brief: as §1
[4] = tested on: Geotrichum; assay: Antifungal activity against Geotrichum species after 48 hrs by CLSI M27A3 broth microdilution method; assay type: functional; method in brief: as §1
[5] = tested on: Candida albicans; assay: Antifungal activity against Candida albicans after 48 hrs by CLSI M27A3 broth microdilution method; assay type: functional; method in brief: as §1
[6] = tested on: Candida parapsilosis; assay: Antifungal activity against Candida parapsilosis after 48 hrs by CLSI M27A3 broth microdilution method; assay type: functional; settings: Lodderomyces parapsilosis; method in brief: as §1
[7] = tested on: Meyerozyma guilliermondii; assay: Antifungal activity against Candida guilliermondii after 48 hrs by CLSI M27A3 broth microdilution method; assay type: functional; method in brief: as §1
[8] = tested on: Vero; assay: Cytotoxicity against African green monkey Vero cells at 197 ug/mL by neutral red dye uptake assay relative to control; assay type: cell-based; settings: chlorocebus sabaeus
Method in brief: (§2)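 Vero cells (over 99% viable by trypan blue exclusion) were exposed to serial compound dilutions in E-MEM, with fresh E-MEM as negative control, for 72 h at 37 °C, 5% CO2. Cells were then given 3.3 mg/L neutral red for 2 h, and the dye was extracted with 50% ethanol/1% acetic acid. A540 was read, and viability was calculated as treated/control absorbance × 100.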

[9] = tested on: Vero; assay: Cytotoxicity against African green monkey Vero cells at 394 ug/mL by neutral red dye uptake assay relative to control; assay type: cell-based; settings: chlorocebus sabaeus; method in brief: as §2
[10] = tested on: Vero; assay: Cytotoxicity against African green monkey Vero cells at 1575 ug/mL by neutral red dye uptake assay relative to control; assay type: cell-based; settings: chlorocebus sabaeus; method in brief: as §2
[11] = tested on: Vero; assay: Cytotoxicity against African green monkey Vero cells at 3150 ug/mL by neutral red dye uptake assay relative to control; assay type: cell-based; settings: chlorocebus sabaeus; method in brief: as §2
[12] = tested on: Vero; assay: Cytotoxicity against African green monkey Vero cells at 12.3 ug/mL by neutral red dye uptake assay relative to control; assay type: cell-based; settings: chlorocebus sabaeus; method in brief: as §2
[13] = tested on: Vero; assay: Cytotoxicity against African green monkey Vero cells at 25 ug/mL by neutral red dye uptake assay relative to control; assay type: cell-based; settings: chlorocebus sabaeus; method in brief: as §2
[14] = tested on: Vero; assay: Cytotoxicity against African green monkey Vero cells at 787 ug/mL by neutral red dye uptake assay relative to control; assay type: cell-based; settings: chlorocebus sabaeus; method in brief: as §2
[15] = tested on: Vero; assay: Cytotoxicity against African green monkey Vero cells at 98 ug/mL by neutral red dye uptake assay relative to control; assay type: cell-based; settings: chlorocebus sabaeus; method in brief: as §2
[16] = tested on: Vero; assay: Cytotoxicity against African green monkey Vero cells at 49 ug/mL by neutral red dye uptake assay relative to control; assay type: cell-based; settings: chlorocebus sabaeus; method in brief: as §2

SMILES | MFC [1] [µg/mL] | MIC [1] [µg/mL] | MFC [2] [µg/mL] | MIC [2] [µg/mL] | MFC [3] [µg/mL] | MIC [3] [µg/mL] | MFC [4] [µg/mL] | MIC [4] [µg/mL] | MFC [5] [µg/mL] | MIC [5] [µg/mL] | MFC [6] [µg/mL] | MIC [6] [µg/mL] | MFC [7] [µg/mL] | MIC [7] [µg/mL] | Cell viability [8] [%] | Cell viability [9] [%] | Cell viability [10] [%] | Cell viability [11] [%] | Cell viability [12] [%] | Cell viability [13] [%] | other results
OC(Cn1cncn1)(Cn1cncn1)c1ccc(F)cc1F [FLUCONAZOLE] | 1 (≈ 3.27 µM) | 1 (≈ 3.27 µM) | 26.5 (≈ 86.5 µM) | 26.5 (≈ 86.5 µM) | 1 (≈ 3.27 µM) | 1 (≈ 3.27 µM) | 8 (≈ 26.1 µM) | 8 (≈ 26.1 µM) | 1 (≈ 3.27 µM) | 1 (≈ 3.27 µM) | 1 (≈ 3.27 µM) | 1 (≈ 3.27 µM) | 16 (≈ 52.2 µM) | 16 (≈ 52.2 µM) |  |  |  |  |  |  | 
COc1ccc(C2SCC(=O)N2CCN2CCCCC2)cc1 (configuration not stated) | 100 (≈ 312 µM) | 100 (≈ 312 µM) | 33.5 (≈ 105 µM) | 33.5 (≈ 105 µM) | > 400 | > 400 | > 400 | > 400 | 75 (≈ 234 µM) | 75 (≈ 234 µM) | 50 (≈ 156 µM) | 50 (≈ 156 µM) | 100 (≈ 312 µM) | 100 (≈ 312 µM) | 87 | 73 | 11 | 11 | 100 | 100 | Cell viability [14]: 33%; Cell viability [15]: 89%; Cell viability [16]: 100%
O=C1CSC(c2ccccc2Cl)N1CCN1CCCCC1 (configuration not stated) | 100 (≈ 308 µM) | 100 (≈ 308 µM) | 33 (≈ 102 µM) | 33 (≈ 102 µM) | 66.5 (≈ 205 µM) | 66.5 (≈ 205 µM) | 50 (≈ 154 µM) | 50 (≈ 154 µM) | 75 (≈ 231 µM) | 75 (≈ 231 µM) | 100 (≈ 308 µM) | 100 (≈ 308 µM) | 100 (≈ 308 µM) | 100 (≈ 308 µM) | 71 | 31 | 16 | 22 | 100 | 100 | Cell viability [14]: 38%; Cell viability [15]: 94%; Cell viability [16]: 100%
O=C1CSC(c2ccc(Cl)cc2)N1CCN1CCCCC1 (configuration not stated) | 100 (≈ 308 µM) | 100 (≈ 308 µM) | 50 (≈ 154 µM) | 50 (≈ 154 µM) | 50 (≈ 154 µM) | 50 (≈ 154 µM) | 50 (≈ 154 µM) | 50 (≈ 154 µM) | 62 (≈ 191 µM) | 62 (≈ 191 µM) | 100 (≈ 308 µM) | 100 (≈ 308 µM) | 100 (≈ 308 µM) | 100 (≈ 308 µM) | 68 | 28 | 13 | 11 | 90 | 84 | Cell viability [14]: 15%; Cell viability [15]: 74%; Cell viability [16]: 84%
O=C1CSC(c2cccc(Cl)c2)N1CCN1CCCCC1 (configuration not stated) | 100 (≈ 308 µM) | 100 (≈ 308 µM) | 25 (≈ 77 µM) | 25 (≈ 77 µM) | 100 (≈ 308 µM) | 100 (≈ 308 µM) | 50 (≈ 154 µM) | 50 (≈ 154 µM) | 62 (≈ 191 µM) | 62 (≈ 191 µM) | 100 (≈ 308 µM) | 100 (≈ 308 µM) | 100 (≈ 308 µM) | 100 (≈ 308 µM) | 77 | 45 | 20 | 15 | 100 | 100 | Cell viability [14]: 31%; Cell viability [15]: 100%; Cell viability [16]: 100%
Cc1ccc(C2SCC(=O)N2CCN2CCCCC2)cc1 (configuration not stated) | 66 (≈ 217 µM) | 66 (≈ 217 µM) | 37.5 (≈ 123 µM) | 37.5 (≈ 123 µM) | 50 (≈ 164 µM) | 50 (≈ 164 µM) | 100 (≈ 328 µM) | 100 (≈ 328 µM) | 62 (≈ 204 µM) | 62 (≈ 204 µM) | 100 (≈ 328 µM) | 100 (≈ 328 µM) | 100 (≈ 328 µM) | 100 (≈ 328 µM) | 85 | 51 | 13 | 12 | 100 | 100 | Cell viability [14]: 17%; Cell viability [15]: 100%; Cell viability [16]: 100%
O=C1CSC(c2ccc(F)cc2)N1CCN1CCCCC1 (configuration not stated) | 100 (≈ 324 µM) | 100 (≈ 324 µM) | 25 (≈ 81.1 µM) | 25 (≈ 81.1 µM) | 100 (≈ 324 µM) | 100 (≈ 324 µM) | 50 (≈ 162 µM) | 50 (≈ 162 µM) | 45 (≈ 146 µM) | 45 (≈ 146 µM) | 100 (≈ 324 µM) | 100 (≈ 324 µM) | 100 (≈ 324 µM) | 100 (≈ 324 µM) | 73 | 52 | 14 | 11 | 100 | 100 | Cell viability [14]: 17%; Cell viability [15]: 87%; Cell viability [16]: 100%
